# Laboratory results from PubChem BioAssay.
# Activity calls are given as the source filed them.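 The calls were made as follows, unless noted: active = membrane potential signal rise above negative control mean plus 3 SD in both duplicates, also active in the earlier TRPC4 screen; inactive = the rest.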
# Target: Short transient receptor potential channel 6 (Mus musculus) (UniProt Q61143)
# Test: TRPC6 blockade by TRPC4 inhibitor hits – cell-based, HEK293, membrane potential dye, duplicate, selectivity assay for TRPC4 inhibitor project, confirmation (AID 434948;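 active = active in primary screen and both duplicates, each dropping signal beyond three positive-control SD with fluorescence still positive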)
# Details: HEK293 TRPC6, membrane potential dye fluorescence, at 10 µM, stimulated with maximal-effect acetylcholine; hits give high values
# Procedure, shortened: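 System: TRPC6-expressing HEK293 cells. Timing: dye 45 min RT, compound 110 s, agonist read 110 s. Measured by: kinetic fluorescence of membrane potential dye with 5 s baseline.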
# Chain of Short transient receptor potential channel 6 (Mus musculus) (Q61143 whole entry, looked up): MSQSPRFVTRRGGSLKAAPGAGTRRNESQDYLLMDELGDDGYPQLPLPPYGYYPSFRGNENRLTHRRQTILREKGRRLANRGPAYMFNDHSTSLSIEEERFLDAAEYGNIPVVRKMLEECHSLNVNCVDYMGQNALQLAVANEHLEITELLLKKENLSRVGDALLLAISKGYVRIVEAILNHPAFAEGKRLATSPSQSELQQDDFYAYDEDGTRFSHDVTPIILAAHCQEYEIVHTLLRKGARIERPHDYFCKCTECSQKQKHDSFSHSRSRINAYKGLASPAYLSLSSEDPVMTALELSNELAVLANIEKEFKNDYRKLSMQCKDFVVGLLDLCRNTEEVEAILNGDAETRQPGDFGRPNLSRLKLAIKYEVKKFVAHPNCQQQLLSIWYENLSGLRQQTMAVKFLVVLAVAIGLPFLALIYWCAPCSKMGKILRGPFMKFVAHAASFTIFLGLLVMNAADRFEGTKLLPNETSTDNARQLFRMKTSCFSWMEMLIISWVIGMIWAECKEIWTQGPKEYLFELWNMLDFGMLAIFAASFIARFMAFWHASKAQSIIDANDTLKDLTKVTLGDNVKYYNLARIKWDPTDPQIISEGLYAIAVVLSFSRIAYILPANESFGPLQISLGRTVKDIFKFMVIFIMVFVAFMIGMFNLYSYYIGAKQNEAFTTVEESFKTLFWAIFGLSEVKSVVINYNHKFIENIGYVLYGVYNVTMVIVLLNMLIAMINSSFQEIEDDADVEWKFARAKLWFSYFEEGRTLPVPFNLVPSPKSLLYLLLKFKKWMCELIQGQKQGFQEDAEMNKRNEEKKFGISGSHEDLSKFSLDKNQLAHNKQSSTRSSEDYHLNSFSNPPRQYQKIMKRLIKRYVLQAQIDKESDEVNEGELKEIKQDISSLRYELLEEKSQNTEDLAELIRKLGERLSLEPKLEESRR
row,SMILES,outcome
1,c1ccc(Nc2nc(Nc3ccccc3)nc(N3CCNCC3)n2)cc1,inactive
2,CN(C)C(CNc1ncnc2sc3c(c12)CCCC3)c1ccco1 (stereo not given),inactive
3,CC(=O)Nc1ccc(CN2CCCC(C(=O)c3cccc(C(F)(F)F)c3)C2)cc1 (stereo not given),inactive
4,NCCCn1c(C(=O)c2cc(Cl)c(N)c(Cl)c2)c2ccccc2[n+]1[O-],inactive
5,CCN1CCN(c2c(Cl)cccc2NC(=O)c2ccc3nsnc3c2)CC1,inactive
6,COc1ccc(-c2cc(C(=O)NCC(c3ccccc3)N(C)C)c3ccccc3n2)cc1OC (stereo not given),inactive
7,O=C(c1sc2ccccc2c1Cl)N(Cc1cccs1)C1CCS(=O)(=O)C1 (stereo not given),inactive
8,O=S(=O)(c1ccccc1)c1nnn2c1nc(NC1CCN(Cc3ccccc3)CC1)c1cc(Cl)ccc12,inactive
9,CCCc1c(O)nc(SCCN(CCC)CCC)[nH]c1=O,inactive
10,O=C(CCc1ccccc1)NNC(=S)NC(=O)c1ccc(Cl)cc1,inactive
11,CCCCN(C)CCCNC(=O)CN1N=C(c2ccc(Cl)cc2)CCC1=O,inactive
12,CC1(C)CC(=O)c2cc(C(=O)NCc3ccco3)c(=O)n(-c3ccc(Cl)cc3)c2C1,inactive
13,CCOC(=O)C1CCCN(C(c2ccccn2)c2c(C)[nH]c3ccccc23)C1 (stereo not given),inactive
14,O=C(Nc1nnc(-c2ccccc2Cl)o1)c1nc2ccccc2s1,inactive
15,CCCCC(c1nnnn1CC1CCCO1)N1CCN(c2nc3ccccc3s2)CC1 (stereo not given),inactive
16,c1ccc2c(c1)CCN(c1ncnc3c1[nH]c1ccccc13)C2,inactive
17,COc1ccc(C(CNCC(=O)Nc2ccccc2F)N(C)C)cc1 (stereo not given),inactive
18,O=S(=O)(c1ccc(Cl)cc1)N1CCN2CCCC2C1 (stereo not given),inactive
19,COc1cc(OC)c(CN2CCC(Cc3ccccc3)CC2)cc1Br,inactive
20,CCOC(=O)C1(CCOc2ccccc2)CCN(Cc2ccc(NC(C)=O)cc2)CC1,inactive
21,O=C(C1CCCN(Cc2ccccc2)C1)N1CCc2ccccc2C1 (stereo not given),inactive
22,Cc1csc2c(N3CCN(C(=S)Nc4ccc(F)cc4F)CC3)ncnc12,inactive
23,Cc1ccc(C2(O)CN(c3ccccc3C)C3=[N+]2CCS3)cc1 (stereo not given),inactive
24,CCn1cc(CN2CCCC(C(=O)Nc3ccc(-c4nc5ccccc5[nH]4)cc3)C2)c(C)n1 (stereo not given),inactive
25,CN(C)C(CNC(=S)Nc1cccc(Cl)c1)c1cccnc1 (stereo not given),inactive

# Target: Short transient receptor potential channel 6 (Mus musculus) (UniProt Q61143)
# Test: TRPC6 opening by TRPC4 activator hits – cell-based, HEK293, membrane potential dye, duplicate, selectivity assay for TRPC4 activator project, confirmation (AID 434950);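 as to activation: 0% = buffer only wells and 100% = acetylcholine maximal-effect wells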
# Details: HEK293 TRPC6, membrane potential fluorescence, at 10 µM; activation: hits give high values; outcome: activation
SMILES,activation,outcome
O=C1/C(=C\c2cc(Cl)c(O)c(Cl)c2)SC(=S)N1Cc1ccccc1,1320% (active),–
COc1ccc(C(=O)NC(=S)NNC(=O)c2c(-c3ccccc3)noc2C)cc1,28.5% (active),–
O=C(c1sc2ccccc2c1Cl)N(Cc1ccco1)C1CCS(=O)(=O)C1 (stereo not given),57.5% (active),–
Cc1cc(-c2ccc(C)c(S(=O)(=O)NCCCN(Cc3ccccc3)C(C)C)c2)on1,44.5% (active),–
CCc1nc(NCCc2ccccn2)c2nnn(Cc3ccccc3F)c2n1,49% (active),–
CN(C)CCCN(C(=O)c1ccc(S(=O)(=O)N2CCCc3ccccc32)cc1)c1nc2ccc(F)cc2s1,–,inactive
CSCCC(NS(=O)(=O)c1ccc2c(c1)c(=O)n(C)c(=O)n2C)C(=O)NC1CCN(Cc2ccccc2)CC1 (stereo not given),–,inactive
CCC1(c2ccc(F)cc2)NC(=O)N(CC(=O)c2cc(C)n(C3CC3)c2C)C1=O (stereo not given),–,inactive
CN(C)CCCN(C(=O)c1ccc(C(=O)c2ccccc2)cc1)c1nc2ccc(F)cc2s1,–,inactive
Cc1ccc(-n2cc(CNCC3CC(=O)N(C4CC4)C3)c(-c3cccc(C)c3)n2)cc1 (stereo not given),52.5% (active),–
CC1CCCN(CCCNC(=O)c2ccc3c(c2)N(Cc2ccccc2F)C(=O)c2ccccc2S3(=O)=O)C1 (stereo not given),–,inactive
Cc1nc(/N=C(\N)NC(=O)NC2CCCCC2)nc2ccccc12,–,inactive
COc1ccc(C(CNC(=O)c2cccc(NS(=O)(=O)c3ccc(C)c(F)c3)c2)N(C)C)cc1 (stereo not given),28.5% (active),–
CCN1CCN(c2ccc(S(=O)(=O)N3CCCCC3)cc2NC(=O)COc2ccccc2)CC1,–,inactive
CCCN(CCC)CCCNC(=O)C1CCN(S(=O)(=O)c2cccc3nsnc23)CC1,–,inactive
c1ccc(Nc2nc(Nc3ccccc3)nc(N3CCNCC3)n2)cc1,35.5% (active),–
CN(C)C(CNc1ncnc2sc3c(c12)CCCC3)c1ccco1 (stereo not given),–,inactive
CC(=O)Nc1ccc(CN2CCCC(C(=O)c3cccc(C(F)(F)F)c3)C2)cc1 (stereo not given),29.5% (active),–
NCCCn1c(C(=O)c2cc(Cl)c(N)c(Cl)c2)c2ccccc2[n+]1[O-],–,inactive
CCN1CCN(c2c(Cl)cccc2NC(=O)c2ccc3nsnc3c2)CC1,–,inactive

SMILES,activation,outcome
COc1ccc(-c2cc(C(=O)NCC(c3ccccc3)N(C)C)c3ccccc3n2)cc1OC (stereo not given),–,inactive
O=C(c1sc2ccccc2c1Cl)N(Cc1cccs1)C1CCS(=O)(=O)C1 (stereo not given),35% (active),–
O=S(=O)(c1ccccc1)c1nnn2c1nc(NC1CCN(Cc3ccccc3)CC1)c1cc(Cl)ccc12,–,inactive
CCCc1c(O)nc(SCCN(CCC)CCC)[nH]c1=O,–,inactive
O=C(CCc1ccccc1)NNC(=S)NC(=O)c1ccc(Cl)cc1,30% (active),–
CCCCN(C)CCCNC(=O)CN1N=C(c2ccc(Cl)cc2)CCC1=O,30% (active),–
CC1(C)CC(=O)c2cc(C(=O)NCc3ccco3)c(=O)n(-c3ccc(Cl)cc3)c2C1,66.5% (active),–
CCOC(=O)C1CCCN(C(c2ccccn2)c2c(C)[nH]c3ccccc23)C1 (stereo not given),31% (active),–
O=C(Nc1nnc(-c2ccccc2Cl)o1)c1nc2ccccc2s1,–,inactive
CCCCC(c1nnnn1CC1CCCO1)N1CCN(c2nc3ccccc3s2)CC1 (stereo not given),60.5% (active),–
c1ccc2c(c1)CCN(c1ncnc3c1[nH]c1ccccc13)C2,–,inactive
COc1ccc(C(CNCC(=O)Nc2ccccc2F)N(C)C)cc1 (stereo not given),59% (active),–
O=S(=O)(c1ccc(Cl)cc1)N1CCN2CCCC2C1 (stereo not given),27% (active),–
COc1cc(OC)c(CN2CCC(Cc3ccccc3)CC2)cc1Br,43.5% (active),–
CCOC(=O)C1(CCOc2ccccc2)CCN(Cc2ccc(NC(C)=O)cc2)CC1,51% (active),–
O=C(C1CCCN(Cc2ccccc2)C1)N1CCc2ccccc2C1 (stereo not given),71% (active),–
Cc1csc2c(N3CCN(C(=S)Nc4ccc(F)cc4F)CC3)ncnc12,–,inactive
Cc1ccc(C2(O)CN(c3ccccc3C)C3=[N+]2CCS3)cc1 (stereo not given),43.5% (active),–
CCn1cc(CN2CCCC(C(=O)Nc3ccc(-c4nc5ccccc5[nH]4)cc3)C2)c(C)n1 (stereo not given),52% (active),–
CN(C)C(CNC(=S)Nc1cccc(Cl)c1)c1cccnc1 (stereo not given),–,inactive
